In ChEMBL document CHEMBL3046018, “Design, syntheses and 3D-QSAR studies of novel N-phenyl pyrrolidin-2-ones and N-phenyl-1H-pyrrol-2-ones as protoporphyrinogen oxidase inhibitors” (Bioorg Med Chem, 2010):

How the values were obtained:
Eclipta prostrata = test: Herbicidal activity against Eclipta prostrata assessed as growth inhibition at 150 g ai/ha using post-emergence protocol under greenhouse conditions measured 15 days after compound treatment; type: functional; conditions: 360 h, read-out: GI
How it was run: (§1)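 Post-emergence greenhouse spray on pot-grown broadleaf weeds at the 2-leaf stage. Formulation concentrates were diluted with water. Soil was clay, pH 6.5, 1.6% organic matter, 37.3% clay particles, CEC 12.1 mol/kg. The rate was total active ingredient divided by pot surface area. Untreated seedlings and DMF-treated seedlings served as controls.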

Chenopodium album = test: Herbicidal activity against Chenopodium album assessed as growth inhibition at 150 g ai/ha using post-emergence protocol under greenhouse conditions measured 15 days after compound treatment; type: functional; conditions: 360 h, read-out: GI; how it was run: as §1
Amaranthus retroflexus = test: Herbicidal activity against Amaranthus retroflexus assessed as growth inhibition at 150 g ai/ha using post-emergence protocol under greenhouse conditions measured 15 days after compound treatment; type: functional; conditions: 360 h, read-out: GI; how it was run: as §1
Brassica juncea = test: Herbicidal activity against Brassica juncea assessed as growth inhibition at 150 g ai/ha using post-emergence protocol under greenhouse conditions measured 15 days after compound treatment; type: functional; conditions: 360 h, read-out: GI; how it was run: as §1
Setaria viridis = test: Herbicidal activity against Setaria viridis assessed as growth inhibition at 150 g ai/ha using post-emergence protocol under greenhouse conditions measured 15 days after compound treatment; type: functional; conditions: 360 h, read-out: GI
How it was run: (§2)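 Grass weeds were grown in pots in the greenhouse and sprayed post-emergence at the 1-leaf stage. The spray was formulation concentrate diluted in water. Soil was clay, pH 6.5, 1.6% organic matter, 37.3% clay particles, CEC 12.1 mol/kg. The g.ai/ha rate was active ingredient over pot surface area. Controls were untreated and DMF-treated seedlings.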

Echinochloa crus-galli = test: Herbicidal activity against Echinochloa crus-galli (barnyard grass) assessed as growth inhibition at 150 g ai/ha using post-emergence protocol under greenhouse conditions measured 15 days after compound treatment; type: functional; conditions: 360 h, read-out: GI; how it was run: as §2
Digitaria sanguinalis = test: Herbicidal activity against Digitaria sanguinalis (hairy crabgrass) assessed as growth inhibition at 150 g ai/ha using post-emergence protocol under greenhouse conditions measured 15 days after compound treatment; type: functional; conditions: 360 h, read-out: GI; how it was run: as §2
[1] = target: T1, Protoporphyrinogen oxidase (Homo sapiens, UniProt P50336); test: Inhibition of Homo sapiens (human) protoporphyrinogen oxidase; conditions: read-out: Ki
T1 sequence (P50336 whole entry): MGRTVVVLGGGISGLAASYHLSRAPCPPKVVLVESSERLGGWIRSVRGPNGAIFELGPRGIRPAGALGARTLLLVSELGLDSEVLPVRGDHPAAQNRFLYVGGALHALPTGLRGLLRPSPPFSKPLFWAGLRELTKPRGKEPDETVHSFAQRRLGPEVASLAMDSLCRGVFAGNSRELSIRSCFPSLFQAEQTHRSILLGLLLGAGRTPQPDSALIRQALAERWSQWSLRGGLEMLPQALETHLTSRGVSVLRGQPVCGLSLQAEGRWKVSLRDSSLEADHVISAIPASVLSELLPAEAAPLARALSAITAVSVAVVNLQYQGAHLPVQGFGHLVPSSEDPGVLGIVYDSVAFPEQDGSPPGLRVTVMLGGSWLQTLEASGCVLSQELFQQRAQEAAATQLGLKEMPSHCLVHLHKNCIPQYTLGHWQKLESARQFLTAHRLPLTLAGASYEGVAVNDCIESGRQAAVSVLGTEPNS

Ki [1] [µM]	Compound	inhibition of growth at 150 g/ha (Eclipta prostrata) [%]	inhibition of growth at 150 g/ha (Chenopodium album) [%]	inhibition of growth at 150 g/ha (Amaranthus retroflexus) [%]	inhibition of growth at 150 g/ha (Brassica juncea) [%]	inhibition of growth at 150 g/ha (Setaria viridis) [%]	inhibition of growth at 150 g/ha (Echinochloa crus-galli) [%]	inhibition of growth at 150 g/ha (Digitaria sanguinalis) [%]
0.53	O=C1C2=C(CCCC2)C(O)N1c1cc(OCc2cccc(Cl)c2)c(Cl)cc1F (stereo not given)	50	50	50	50	< 50	< 50	< 50
33.1	C=CCOc1cc(N2C(=O)C3=C(CCCC3)C2OCC=C)c(F)cc1Cl (stereo not given)	> 80	> 80	100	100	> 80	50	> 80
1.03	C=CCOc1cc(N2C(=O)C3=C(CCCC3)C2O)c(F)cc1Cl (stereo not given)	50	> 80	> 80	50	< 50	< 50	< 50
19.3	O=C1C2=C(CCCC2)C(O)N1c1cc(O)c(Br)cc1F (stereo not given)	50	50	50	< 50	< 50	< 50	50

The remaining lines, values behind:

Compound	Ki [1] [µM]	inhibition of growth at 150 g/ha (Eclipta prostrata) [%]	inhibition of growth at 150 g/ha (Chenopodium album) [%]	inhibition of growth at 150 g/ha (Amaranthus retroflexus) [%]	inhibition of growth at 150 g/ha (Brassica juncea) [%]	inhibition of growth at 150 g/ha (Setaria viridis) [%]	inhibition of growth at 150 g/ha (Echinochloa crus-galli) [%]	inhibition of growth at 150 g/ha (Digitaria sanguinalis) [%]
CC(C)Oc1cc(N2CC3=C(CCCC3)C2=O)c(F)cc1Cl	0.69	> 80	> 80	100	> 80	50	< 50	< 50
Nc1cc(N2CC3=C(CCCC3)C2=O)ccc1Cl	27.6	< 50	< 50	< 50	< 50	< 50	< 50	< 50
C=CCOC1C2=C(CCCC2)C(=O)N1c1cc(OCc2cccc(Cl)c2)c(Cl)cc1F (stereo not given)	66.6	50	< 50	> 80	< 50	< 50	< 50	50
Cc1nn(-c2cc(NS(C)(=O)=O)c(Cl)cc2Cl)c(=O)n1C(F)F [SULFENTRAZONE]		100	100	100	100	> 80	< 50	< 50
O=C1C2CCCCC2C(O)N1c1cc(OC2CCCC2)c(Cl)cc1F (stereo not given)	24.6	< 50	< 50	< 50	< 50	< 50	< 50	< 50
O=C1NC(=O)c2cc(Cl)ccc21 [4-CHLORO-PHTHALIMIDE]	87.9							
C=CCOC1C2=C(CCCC2)C(=O)N1c1cc(O)c(Br)cc1F (stereo not given)	41.4	50	50	50	< 50	< 50	50	50
